The values below come from ChEMBL document CHEMBL1135230, “Synthesis of Sordaricin analogues as potent antifungal agents against Candida albicans” (2002).

Usually MIC stands for the smallest concentration in the dilution series that meets the test's criterion for growth inhibition. Read a low MIC as greater potency.

Values after ≈ are worked out from the molar mass of the structure shown. A value given as a limit tells only on which side of the number the result lay.

Common to all, as to assay type: functional
The subject of assay [1] is Candida albicans. The experiment in a line: Tested in vitro for the minimum inhibitory concentration (MIC) against Candida albicans ATCC 24433. In outline: (§1)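 Broth MIC determined in RPMI1640 at pH 7.0, incubated at 35 °C; MIC taken as the lowest concentration giving 80% inhibition of fungal growth.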
The subject of assay [2] is Candida albicans. Briefly: Tested in vitro for the minimum inhibitory concentration (MIC) against Candida albicans TIMM3164. In outline: as §1
Assay [3] has as its system Candida albicans. Briefly: Tested in vitro for the minimum inhibitory concentration (MIC) against Candida albicans ATCC 64550. In outline:
as §1

Assay [4] deals with Nakaseomyces glabratus. The experiment in a line: Tested in vitro for the minimum inhibitory concentration (MIC) against Candida glabrata ATCC 90030. In outline:
as §1

For assay [5], the system named is Candida tropicalis. The experiment in a line: Tested in vitro for the minimum inhibitory concentration (MIC) against Candida tropicalis ATCC750. In outline:
as §1

Assay [6] relates to Candida albicans. The experiment in a line: Tested in vitro for the minimum inhibitory concentration (MIC) against Candida albicans SANK51486. In outline: as §1

Consider `CC(C)C1=CC2CC3(C=O)[C@@H]4CC[C@@H](C)[C@H]4CC2(CN(C)C2CCCCC2)C13C(=O)O` (stereo not given in full), for which the MIC in assay [1] is 8 µg/mL (≈ 18.7 µM); in assay [2], 16 µg/mL (≈ 37.4 µM); in assay [3] it was 16 µg/mL (≈ 37.4 µM); in assay [4], 8 µg/mL (≈ 18.7 µM); in assay [5], above 16 µg/mL; in assay [6], 8 µg/mL (≈ 18.7 µM).

Turning to `CC(C)C1=CC2CC3(C=O)[C@@H]4CC[C@@H](C)[C@H]4CC2(C(=O)NC2CCCCC2)C13C(=O)O` (stereo not given in full), the MIC is above 4 µg/mL in assay [1]; above 4 µg/mL in assay [2]; above 4 µg/mL in assay [3]; 0.5 µg/mL (≈ 1.17 µM) in assay [4]; above 4 µg/mL in assay [5]; above 4 µg/mL in assay [6].

Take `CC(C)C1=CC2CC3(C=O)[C@@H]4CC[C@@H](C)[C@H]4CC2(CSC2CCCCC2)C13C(=O)O` (stereo not given in full): the MIC is 0.031 µg/mL (≈ 0.072 µM) in assay [1]; 0.063 µg/mL (≈ 0.146 µM) in assay [2]; 0.125 µg/mL (≈ 0.29 µM) in assay [3]; 0.031 µg/mL (≈ 0.072 µM) in assay [4]; 2 µg/mL (≈ 4.64 µM) in assay [5]; at most 0.016 µg/mL in assay [6].

Turning to `C/C=C/C=C\C(=O)O[C@H]1[C@H](O)[C@H](OCC23C[C@@H]4[C@H](C)CC[C@H]4C4(C=O)CC2C=C(C(C)C)C34C(=O)O)O[C@H](C)[C@H]1OC` (stereo not given in full), the MIC in assay [1] was 0.5 µg/mL (≈ 0.852 µM); in assay [2], 0.5 µg/mL (≈ 0.852 µM); in assay [3] it was 0.5 µg/mL (≈ 0.852 µM); in assay [4] it was above 4 µg/mL; in assay [5], 0.5 µg/mL (≈ 0.852 µM); in assay [6], 0.25 µg/mL (≈ 0.426 µM).

Regarding `CC(C)C1=CC2CC3(C=O)[C@@H]4CC[C@@H](C)[C@H]4CC2(CON=C2CCCCC2)C13C(=O)O` (stereo not given in full), the MIC in assay [1] worked out at 0.031 µg/mL (≈ 0.0725 µM); in assay [2] it was 0.063 µg/mL (≈ 0.147 µM); in assay [3], 0.063 µg/mL (≈ 0.147 µM); in assay [4], 0.063 µg/mL (≈ 0.147 µM); in assay [5] it was 1 µg/mL (≈ 2.34 µM); in assay [6] it was 0.031 µg/mL (≈ 0.0725 µM).

`CC(C)C1=CC2CC3(C=O)[C@@H]4CC[C@@H](C)[C@H]4CC2(COC2CCCCC2)C13C(=O)O` (stereo not given in full): the MIC in assay [1] is 0.125 µg/mL (≈ 0.302 µM); in assay [2], 0.25 µg/mL (≈ 0.603 µM); in assay [3], 0.25 µg/mL (≈ 0.603 µM); in assay [4], at most 0.063 µg/mL; in assay [5], 2 µg/mL (≈ 4.82 µM); in assay [6], at most 0.063 µg/mL.

For the compound `CC(C)C1=CC2CC3(C=O)[C@@H]4CC[C@@H](C)[C@H]4CC2(/C=N/OC2CCCCC2)C13C(=O)O` (stereo not given in full), the MIC in assay [1] is 0.031 µg/mL (≈ 0.0725 µM); in assay [2], 0.063 µg/mL (≈ 0.147 µM); in assay [3], 0.063 µg/mL (≈ 0.147 µM); in assay [4] it was 0.125 µg/mL (≈ 0.292 µM); in assay [5], 1 µg/mL (≈ 2.34 µM); in assay [6], 0.031 µg/mL (≈ 0.0725 µM).

As for `CC(C)C1=CC2CC3(C=O)[C@@H]4CC[C@@H](C)[C@H]4CC2(C(=O)OC2CCCCC2)C13C(=O)O` (stereo not given in full), the MIC in assay [1] was at most 0.125 µg/mL; in assay [2] it was 0.25 µg/mL (≈ 0.583 µM); in assay [3] it was 0.5 µg/mL (≈ 1.17 µM); in assay [4], 0.5 µg/mL (≈ 1.17 µM); in assay [5] it was 4 µg/mL (≈ 9.33 µM); in assay [6] it was at most 0.125 µg/mL.

As for `OC(Cn1cncn1)(Cn1cncn1)c1ccc(F)cc1F` [FLUCONAZOLE], the MIC was 0.5 µg/mL (≈ 1.63 µM) in assay [1]; above 4 µg/mL in assay [2]; above 4 µg/mL in assay [3]; above 4 µg/mL in assay [4]; 0.5 µg/mL (≈ 1.63 µM) in assay [5]; 0.25 µg/mL (≈ 0.816 µM) in assay [6].

As for `CCC(C)n1ncn(-c2ccc(N3CCN(c4ccc(OC[C@H]5CO[C@](Cn6cncn6)(c6ccc(Cl)cc6Cl)O5)cc4)CC3)cc2)c1=O` (stereo not given in full) [ITRACONAZOLE], the MIC in assay [1] is 0.125 µg/mL (≈ 0.177 µM); in assay [2], 0.25 µg/mL (≈ 0.354 µM); in assay [3], 1 µg/mL (≈ 1.42 µM); in assay [4] it was 1 µg/mL (≈ 1.42 µM); in assay [5], 0.5 µg/mL (≈ 0.709 µM); in assay [6], 0.031 µg/mL (≈ 0.0439 µM).
